The values below come from ChEMBL document CHEMBL5543089, “Discovery of a novel, highly potent EZH2 PROTAC degrader for targeting non-canonical oncogenic functions of EZH2” (Eur J Med Chem, 2024).

Data set [1] concerns the target Protein arginine N-methyltransferase 7 (Homo sapiens) (UniProt Q9NVM4). Kind of data set: Inhibition of human PRMT7 assessed as methyltransferase activity using GST-GAR as substrate at 10 uM by radioisotope based MT HotSpot assay relative to control. The procedure, abridged:
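Radioisotope-based methyltransferase assay (MT HotSpot) run by a contract lab. Compound was tested at 10 μM against a panel of 20 methyltransferases, in duplicate. Values are means ± SD of two replicates.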

Data set [2] is described as follows: Cmax in mouse at 50 mg/kg, ip measured after 4 hrs. Type of data set: ADME, organism-based. Conditions: in vivo.

Protein arginine N-methyltransferase 7 (Homo sapiens), sequence (Q9NVM4 whole entry): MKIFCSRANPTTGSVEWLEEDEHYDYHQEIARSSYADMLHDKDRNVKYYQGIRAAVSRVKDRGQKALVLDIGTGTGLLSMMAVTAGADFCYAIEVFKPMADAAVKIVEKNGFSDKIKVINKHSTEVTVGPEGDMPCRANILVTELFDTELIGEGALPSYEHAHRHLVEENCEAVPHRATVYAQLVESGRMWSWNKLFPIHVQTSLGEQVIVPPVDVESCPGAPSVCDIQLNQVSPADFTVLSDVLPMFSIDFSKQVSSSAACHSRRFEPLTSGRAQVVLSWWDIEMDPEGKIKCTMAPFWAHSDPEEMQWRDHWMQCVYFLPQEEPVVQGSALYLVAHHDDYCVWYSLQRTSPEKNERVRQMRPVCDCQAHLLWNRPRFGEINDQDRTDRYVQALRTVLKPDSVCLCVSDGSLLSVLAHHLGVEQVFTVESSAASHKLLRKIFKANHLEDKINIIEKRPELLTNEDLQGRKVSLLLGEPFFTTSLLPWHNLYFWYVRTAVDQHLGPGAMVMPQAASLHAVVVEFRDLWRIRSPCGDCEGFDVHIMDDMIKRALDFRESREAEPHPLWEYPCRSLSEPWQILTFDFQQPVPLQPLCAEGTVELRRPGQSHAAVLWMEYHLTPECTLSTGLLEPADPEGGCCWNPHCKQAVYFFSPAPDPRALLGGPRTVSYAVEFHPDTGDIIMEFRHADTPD

`CCN(c1cc(-c2ccc(CN3CCN(CCC(=O)NCCCCCCCCCCC(=O)N[C@H](C(=O)N4C[C@H](O)C[C@H]4C(=O)NCc4ccc(-c5scnc5C)cc4)C(C)(C)C)CC3)cc2)cc(C(=O)NCc2c(C)cc(C)[nH]c2=O)c1C)C1CCOCC1`: the inhibition in data set [1] was under 50%. Also, in data set [2], the concentration peaked (Cmax) at 3.9 µM.
